From ChEMBL document CHEMBL1765010, “Reversible competitive α-ketoheterocycle inhibitors of fatty acid amide hydrolase containing additional conformational constraints in the acyl side chain: orally active, long-acting analgesics” (J Med Chem, 2011) come the findings set out here.

Experiment [1] relates to Mus musculus. Briefly: Inhibition of FAAH in C57Bl/6J mouse brain assessed as increase of arachidonic acid level at 30 mg/kg, ip after 1 hr relative to control. To be noted: route intraperitoneal. It is filed as functional. The method in brief: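 Male C57Bl/6J mice (<6 months, 20–28 g) dosed i.p. at 30 mg/kg in 18:1:1 saline:ethanol:emulphor emulsion; brains taken 1 h later. One mouse in the initial screen, 3 per group in the follow-up. Brain homogenized in CHCl3:MeOH:Tris pH 8.0 with deuterated lipid standards; organic extract quantified by reverse-phase C18 LC-ESI-MS/MS against vehicle controls.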

Experiment [2] deals with Mus musculus. Briefly: Inhibition of FAAH in C57Bl/6J mouse brain assessed as increase of anandamide level at 10 to 50 mg/kg, po after up to 9 hrs. It counts as functional, organism-based. Put shortly:
(§1)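 Male C57Bl/6J mice (<6 months, 20–28 g) given a single oral dose as a PEG300 solution. Brains were homogenized in CHCl3:MeOH:Tris pH 8.0 containing deuterated internal standards. The organic extract was analysed by reverse-phase C18 LC–ESI triple-quadrupole MS for anandamide, PEA, OEA and 2-AG. Dose series (10, 25, 50 mg/kg) was sampled at 1 h; the 50 mg/kg time course ran to 9 h. Three mice per group in the i.p./p.o. comparison.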

Experiment [3] relates to Mus musculus. The experiment is described as follows: Inhibition of FAAH in po dosed C57Bl/6J mouse brain assessed as increase of N-palmitoyl ethanolamine level after 1 hr relative to control. It is filed as functional, organism-based. To be noted: in the assay text read “anandamide” for “N-palmitoyl ethanolamine”. Put shortly:
as §1

Experiment [4] deals with Mus musculus. The experiment is described as follows: Inhibition of FAAH in C57Bl/6J mouse brain assessed as increase of N-palmitoyl ethanolamine level at 10 to 50 mg/kg, po after 1 hr relative to control. It is filed as functional. To be noted: dose mg/kg 10-50. Put shortly:
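Male C57Bl/6J mice (<6 months, 20–28 g) given compound orally as a PEG300 solution at 10, 25 or 50 mg/kg, with 3 mice per group in the 50 mg/kg p.o. comparison; brains collected 1 h post-dose. Lipids extracted in CHCl3:MeOH:Tris pH 8.0 with deuterated internal standards, then measured by C18 LC-ESI-MS/MS relative to vehicle-treated mice.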

Experiment [5] concerns Mus musculus. Briefly: Inhibition of FAAH in C57Bl/6J mouse liver assessed as increase of N-palmitoyl ethanolamine level at 30 mg/kg, ip after 1 hr relative to control. It counts as functional. As to conditions: route intraperitoneal.
The subject of experiment [6] is Mus musculus. Briefly: Inhibition of FAAH in C57Bl/6J mouse liver assessed as increase of 2-arachidonoylglycerol level at 30 mg/kg, ip after 1 hr relative to control. It is filed as functional. To be noted: route intraperitoneal.
Experiment [7] has as its system Mus musculus. The experiment is described as follows: Inhibition of FAAH in po dosed C57Bl/6J mouse brain assessed as increase of 2-arachidonoylglycerol level after 1 hr relative to control. It is filed as functional, organism-based. Put shortly:
as §1

Experiment [8] concerns Mus musculus. The experiment is described as follows: Inhibition of FAAH in po dosed C57Bl/6J mouse brain assessed as increase of anandamide level after 1 hr relative to control. It counts as functional, organism-based. Put shortly:
as §1

In experiment [9] the test system is Mus musculus. Briefly: Inhibition of FAAH in C57Bl/6J mouse brain assessed as increase of 2-arachidonoylglycerol level at 50 mg/kg, po. It counts as functional, organism-based. To be noted: TDE = time-dependent effect. More on the design: dose 50 mg/kg. The method in brief: as §1
In experiment [10] the target is T1, Fatty-acid amide hydrolase 1 (Rattus norvegicus, UniProt P97612).
T1 sequence (P97612 whole entry): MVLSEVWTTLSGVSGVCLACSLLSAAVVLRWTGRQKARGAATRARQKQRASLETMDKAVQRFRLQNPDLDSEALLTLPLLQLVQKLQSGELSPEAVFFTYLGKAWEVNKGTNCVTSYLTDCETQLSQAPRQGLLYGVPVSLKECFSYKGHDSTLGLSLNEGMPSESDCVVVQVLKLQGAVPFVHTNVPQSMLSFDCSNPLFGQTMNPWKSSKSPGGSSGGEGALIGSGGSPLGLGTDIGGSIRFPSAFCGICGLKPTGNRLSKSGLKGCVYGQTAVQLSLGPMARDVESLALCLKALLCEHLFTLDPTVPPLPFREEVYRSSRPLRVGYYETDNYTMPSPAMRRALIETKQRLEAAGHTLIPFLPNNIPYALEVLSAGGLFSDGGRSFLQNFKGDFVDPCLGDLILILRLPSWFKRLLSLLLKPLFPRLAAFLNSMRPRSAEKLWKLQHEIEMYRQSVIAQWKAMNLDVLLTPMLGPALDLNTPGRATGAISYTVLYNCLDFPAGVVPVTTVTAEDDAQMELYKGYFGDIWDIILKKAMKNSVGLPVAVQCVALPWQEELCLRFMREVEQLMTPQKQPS
Briefly: Inhibition of rat recombinant FAAH expressed in Escherichia coli assessed as [14C]-labeled oleamide to oleic acid conversion.

The test system of experiment [11] is Mus musculus. Briefly: Inhibition of FAAH in C57Bl/6J mouse brain assessed as increase of anandamide level at 10 to 50 mg/kg, po after 1.5 to 3 hrs. It counts as functional, organism-based.

Activity calls are given as the source filed them. No cut-off for these calls is given here.

Regarding `O=C(c1ncc(-c2ccccn2)o1)[C@H]1CCc2cc(Oc3ccccc3)ccc2C1`, the “fold change (FC)” value in the experiment with Mus musculus [1] was found to be 0.8; with Mus musculus [4] it was 5.5; with Mus musculus [5] it was 3.6; in the experiment with Mus musculus [6] it was 0.8. Besides, the result in the experiment with Mus musculus [2] and in the experiment on Mus musculus [11] was Active. For the same molecule, the Activity entry is “Dose-dependent effect” in the experiment with Mus musculus [3], “Dose-dependent effect” in the experiment with Mus musculus [7], “Dose-dependent effect” in the experiment with Mus musculus [8] and “tde” with Mus musculus [9]. In experiment [10], the Ki (in general, the equilibrium dissociation constant of an inhibitor or competing ligand from its target) came out at 4.4 nM.
